From ChEMBL document CHEMBL1136953, “Design, synthesis, and evaluation of N-acyl modified sialic acids as inhibitors of adenoviruses causing epidemic keratoconjunctivitis” (J Med Chem, 2009)
Activity calls are given as the source filed them. The rule behind the calls is not given here.

Experiments:
[1] = test system: Human adenovirus D37; assay: Inhibition of [35S]labeled Human adenovirus type 37 virions binding to human corneal epithelial cells by liquid scintillation counting; format: functional, organism-based; details: Cornea, Epithelial cell
Method in brief: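 ³⁵S-labeled Ad37 virions preincubated with ligand before being added to HCE cells. After incubation, unbound virions washed away and cell-associated radioactivity measured. Each run used a duplicate dilution series (2, 4, 8 and 16 mM), averaged from duplicates. Experiment repeated three times; large variation allowed only a rough activity estimate.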

[2] = test system: Human adenovirus D37; assay: Antiviral activity against Human adenovirus type 37 virions assessed as inhibition of viral infection in human corneal epithelial cells preincubated for 1 hr; format: functional, organism-based; details: Cornea, Epithelial cell
Method in brief: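 Unlabeled Ad37 virions preincubated with a dilution series of ligand, then incubated with HCE cells. Unbound virions washed off; cell-associated virions allowed to infect. Infected cells stained with rabbit polyclonal anti-Ad37 serum and FITC-conjugated swine anti-rabbit IgG, then counted as fluorescent focus units under an immunofluorescence microscope. Duplicates within one experiment; experiment repeated twice.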

Row | Structure (SMILES) | Activity [1] | Activity [2]
1 | O=C(CO)N[C@H]1[C@H]([C@H](O)[C@H](O)CO)O[C@](O)(C(=O)O)C[C@@H]1O | inactive | 
2 | COC(=O)N[C@H]1[C@H]([C@H](O)[C@H](O)CO)O[C@](OC)(C(=O)O)C[C@@H]1O | Active | Dose-dependent effect
3 | CCC(=O)N[C@H]1[C@H]([C@H](O)[C@H](O)CO)O[C@](OC)(C(=O)O)C[C@@H]1O | Active | Dose-dependent effect
4 | CC(=O)N[C@H]1[C@H]([C@@H](O)[C@@H](O)CO)O[C@@](O)(C(=O)O)C[C@@H]1O | Active | Dose-dependent effect
5 | CO[C@@]1(C(=O)O)C[C@H](O)[C@@H](NC(=O)OC(C)(C)C)[C@H]([C@H](O)[C@H](O)CO)O1 | inactive | 
6 | CNC(=O)N[C@H]1[C@H]([C@H](O)[C@H](O)CO)O[C@](OC)(C(=O)O)C[C@@H]1O | inactive | 
7 | CO[C@@]1(C(=O)O)C[C@H](O)[C@@H](NC(=O)C(C)C)[C@H]([C@H](O)[C@H](O)CO)O1 | inactive | inactive
8 | CCCCC(=O)N[C@H]1[C@H]([C@H](O)[C@H](O)CO)O[C@](OC)(C(=O)O)C[C@@H]1O | inactive | 
9 | CO[C@@]1(C(=O)O)C[C@H](O)[C@@H](NC(=O)c2ccccc2)[C@H]([C@H](O)[C@H](O)CO)O1 | Active | inactive
10 | CCCC(=O)N[C@H]1[C@H]([C@H](O)[C@H](O)CO)O[C@](OC)(C(=O)O)C[C@@H]1O | inactive | inactive
